Where a name gives a salt, the structure may show the parent alone. Calls of active or inactive are those of the source. No cut-off for these calls is given here.
Key:
HCT-116 [1] = test: Cytotoxicity against human HCT116 cells after 4 days by MTT assay; assay type: functional, cell-based; conditions: HCT-116, 96 h
Procedure, shortened: (§1)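 Cells seeded at 2-4 × 10^4 per well and attached overnight in medium with 10% FBS, 5% CO₂, 37 °C. Medium replaced on day 1 with graded compound concentrations. On day 4, MTT added (0.5 mg/mL final) for 4 h, formazan dissolved in DMSO, absorbance read at 570 nm. IC50 from four-parameter logistic fit; mean ± SD of three experiments in triplicate.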

[2] = target: DNA topoisomerase 2-alpha (Homo sapiens) (UniProt P11388); test: Inhibition of human topoisomerase 2alpha-mediated relaxation of supercoiled pBR322 DNA at 100 uM after 30 mins by agarose gel electrophoresis
DU-145 [3] = test: Cytotoxicity against human DU145 cells after 4 days by MTT assay; assay type: functional, cell-based; conditions: DU-145, 96 h; procedure, shortened: as §1
MCF7 [4] = test: Cytotoxicity against human MCF7 cells after 4 days by MTT assay; assay type: functional, cell-based; conditions: MCF7, 96 h; procedure, shortened: as §1
[5] = target: DNA topoisomerase 2-alpha (Homo sapiens) (UniProt P11388); test: Inhibition of human topoisomerase 2alpha-mediated relaxation of supercoiled pBR322 DNA at 20 uM after 30 mins by agarose gel electrophoresis
HeLa [6] = test: Cytotoxicity against human HeLa cells after 4 days by MTT assay; assay type: functional, cell-based; conditions: 96 h; procedure, shortened: as §1
MDA-MB-231 = test: Cytotoxicity against human MDA-MB-231 cells after 4 days by MTT assay; assay type: functional, cell-based; conditions: MDA-MB-231, 96 h; procedure, shortened: as §1
Nucleic Acid = test: Binding affinity to Escherichia coli linearized pBR322 DNA at 100 uM after 2 hrs by agarose gel electrophoresis; assay type: nucleic-acid assay
Procedure, shortened: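 DNA cross-linking: 0.5 µg EcoRI-linearized, ethanol-precipitated pBR322 incubated with compound (100 μM) for 2 h at RT in 10 mM Tris-HCl, 1 mM EDTA, pH 8.0. Run on denaturing 1.2% alkaline agarose (50 mM NaOH, 1 mM EDTA running buffer), then neutralized 1 h in 100 mM Tris, 150 mM NaCl, pH 7.6.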

HeLa [7] = test: Ratio of compound IC50 to adriamycin IC50 for human HeLa cells; assay type: functional
DU-145 [8] = test: Ratio of compound IC50 to adriamycin IC50 for human DU145 cells; assay type: functional
MCF7 [9] = test: Ratio of compound IC50 to adriamycin IC50 for human MCF7 cells; assay type: functional
HCT-116 [10] = test: Ratio of compound IC50 to adriamycin IC50 for human HCT116 cells; assay type: functional

DNA topoisomerase 2-alpha (Homo sapiens), sequence (P11388 whole entry): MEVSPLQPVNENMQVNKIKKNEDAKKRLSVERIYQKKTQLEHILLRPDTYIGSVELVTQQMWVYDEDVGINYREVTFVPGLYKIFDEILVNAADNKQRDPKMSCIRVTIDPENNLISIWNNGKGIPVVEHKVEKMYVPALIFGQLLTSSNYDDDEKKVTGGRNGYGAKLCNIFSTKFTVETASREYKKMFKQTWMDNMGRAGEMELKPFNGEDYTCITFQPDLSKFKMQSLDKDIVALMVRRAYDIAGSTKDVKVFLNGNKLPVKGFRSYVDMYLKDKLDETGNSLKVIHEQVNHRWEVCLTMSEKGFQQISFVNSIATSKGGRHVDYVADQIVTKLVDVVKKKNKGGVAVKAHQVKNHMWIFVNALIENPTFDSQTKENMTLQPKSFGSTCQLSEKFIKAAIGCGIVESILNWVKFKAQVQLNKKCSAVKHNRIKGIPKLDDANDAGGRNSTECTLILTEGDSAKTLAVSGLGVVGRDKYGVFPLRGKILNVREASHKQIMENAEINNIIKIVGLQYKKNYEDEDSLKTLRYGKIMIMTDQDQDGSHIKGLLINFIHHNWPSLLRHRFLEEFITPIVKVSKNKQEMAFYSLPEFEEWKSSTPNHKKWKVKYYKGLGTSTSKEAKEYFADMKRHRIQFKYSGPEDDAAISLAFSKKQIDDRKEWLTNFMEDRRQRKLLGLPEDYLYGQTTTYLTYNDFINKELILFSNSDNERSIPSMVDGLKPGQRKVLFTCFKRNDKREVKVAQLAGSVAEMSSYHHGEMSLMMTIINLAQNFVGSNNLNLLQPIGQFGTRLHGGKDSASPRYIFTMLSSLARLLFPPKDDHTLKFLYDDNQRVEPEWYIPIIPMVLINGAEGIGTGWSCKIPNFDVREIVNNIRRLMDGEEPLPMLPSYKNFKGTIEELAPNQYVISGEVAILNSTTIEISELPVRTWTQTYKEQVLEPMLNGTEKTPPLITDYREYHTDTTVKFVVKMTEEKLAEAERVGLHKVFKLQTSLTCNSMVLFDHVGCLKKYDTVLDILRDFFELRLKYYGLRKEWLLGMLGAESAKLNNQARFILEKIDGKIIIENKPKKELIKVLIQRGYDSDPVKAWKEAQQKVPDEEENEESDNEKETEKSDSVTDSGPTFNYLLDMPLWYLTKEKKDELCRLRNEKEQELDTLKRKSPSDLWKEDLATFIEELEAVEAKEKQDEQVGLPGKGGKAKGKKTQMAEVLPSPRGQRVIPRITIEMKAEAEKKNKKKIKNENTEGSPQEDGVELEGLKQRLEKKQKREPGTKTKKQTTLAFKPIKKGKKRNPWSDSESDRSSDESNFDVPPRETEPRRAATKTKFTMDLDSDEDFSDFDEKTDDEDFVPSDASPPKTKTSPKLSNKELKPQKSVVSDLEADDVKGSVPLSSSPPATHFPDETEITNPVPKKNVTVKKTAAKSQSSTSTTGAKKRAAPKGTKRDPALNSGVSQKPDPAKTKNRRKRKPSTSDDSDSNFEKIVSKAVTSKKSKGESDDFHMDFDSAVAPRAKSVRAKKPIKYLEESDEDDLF

Row | inhibition [2] [%] | inhibition [5] [%] | Activity (Nucleic Acid) | Compound | IC50 (HCT-116 [1]) [µM] | IC50 (DU-145 [3]) [µM] | IC50 (MCF7 [4]) [µM] | IC50 (HeLa [6]) [µM] | IC50 (MDA-MB-231) [µM] | Ratio IC50 (HeLa [7]) | Ratio IC50 (DU-145 [8]) | Ratio IC50 (MCF7 [9]) | Ratio IC50 (HCT-116 [10])
1 | 51 | 5 | – | COc1cc(OCC2CO2)cc2oc3ccccc3c(=O)c12 (centres undefined) | 6.6 | 1.5 | 14 | 10.5 | 10.9 | – | – | – | –
2 | 85 | 41 | – | COc1cccc2c(=O)c3c(O)cc(OCC(C)(O)CCl)cc3oc12 (centres undefined) | 15.8 | 7.2 | 88.4 | 68.2 | 15.4 | – | – | – | –
3 | 71 | 9 | Active | COc1cccc2c(=O)c3c(OCC4CO4)cc(OCC4CO4)cc3oc12 (centres undefined) | 2 | 2.4 | 9.9 | 4.7 | 5.4 | – | – | – | –
4 | 48 | 15 | Active | COc1cccc2c(=O)c3c(OCC4(C)CO4)cc(OCC4(C)CO4)cc3oc12 (centres undefined) | 0.8 | 0.9 | 2.5 | 1.5 | 5.1 | 2 | 2 | 2 | 2
5 | 4 | 0 | – | COc1cccc2c(=O)c3c(OC)cc(OCC4CO4)cc3oc12 (centres undefined) | 1.5 | 0.8 | 8 | 6.2 | 3.8 | 2 | 2 | 2 | 2
6 | 33 | 1 | – | COc1cc(OCC(O)CCl)cc2oc3ccccc3c(=O)c12 (centres undefined) | 21.6 | 40.1 | > 100 | > 100 | > 100 | – | – | – | –
7 | 65 | 27 | – | COc1cccc2c(=O)c3c(OCC(O)CCl)cc(OCC4CO4)cc3oc12 (centres undefined) | 9.9 | 3.9 | 69 | 41.7 | 18.9 | – | – | – | –
8 | 83 | 2 | – | COc1cccc2c(=O)c3c(OC)cc(OCC(O)CCl)cc3oc12 (centres undefined) | 16.4 | 15.3 | 51.7 | 59.5 | 56 | – | – | – | –
9 | 23 | 3 | – | COc1cccc2c(=O)c3c(O)cc(OCC4(C)CO4)cc3oc12 (centres undefined) | 69.1 | > 100 | > 100 | > 100 | > 100 | – | – | – | –

Further lines, the compound ahead of its results:

Row | Compound | inhibition [2] [%] | inhibition [5] [%] | Activity (Nucleic Acid) | IC50 (HCT-116 [1]) [µM] | IC50 (DU-145 [3]) [µM] | IC50 (MCF7 [4]) [µM] | IC50 (HeLa [6]) [µM] | IC50 (MDA-MB-231) [µM] | Ratio IC50 (HeLa [7]) | Ratio IC50 (DU-145 [8]) | Ratio IC50 (MCF7 [9]) | Ratio IC50 (HCT-116 [10])
10 | COc1cc([C@@H]2c3cc4c(cc3[C@@H](O[C@@H]3O[C@@H]5CO[C@@H](C)O[C@H]5[C@H](O)[C@H]3O)[C@H]3COC(=O)[C@H]23)OCO4)cc(OC)c1O [ETOPOSIDE] | – | – | – | 11.9 | 13.8 | 17.5 | – | – | – | – | – | –
11 | COc1cccc2c1C(=O)c1c(O)c3c(c(O)c1C2=O)C[C@@](O)(C(=O)CO)C[C@@H]3O[C@H]1C[C@H](N)[C@H](O)[C@H](C)O1 [DOXORUBICIN HYDROCHLORIDE] | – | – | – | 4 | 1.4 | – | – | 4.4 | – | – | – | –
12 | CC1(COc2cc(O)c3c(=O)c4ccccc4oc3c2)CO1 (centres undefined) | 25 | 11 | – | 12.1 | 18.9 | 15 | 14.3 | 41.7 | – | – | – | –
13 | CC[C@@]1(O)C(=O)OCc2c1cc1n(c2=O)Cc2cc3ccccc3nc2-1 [CAMPTOTHECIN] | – | – | – | 2.3 | – | 14.2 | 1.1 | – | – | – | – | –
14 | CC1(COc2cc(OCC3(C)CO3)c3c(=O)c4ccccc4oc3c2)CO1 (centres undefined) | 41 | 24 | Active | 2.6 | 3.9 | 15.2 | 15.8 | 68.2 | – | – | – | –
15 | CC(O)(CCl)COc1cc(O)c2c(=O)c3ccccc3oc2c1 (centres undefined) | 52 | 20 | – | 47.1 | > 100 | > 100 | > 100 | > 100 | – | – | – | –
